Test results as given in ChEMBL document CHEMBL1122229, “alpha-adrenoreceptor reagents. 1. Synthesis of some 1,4-benzodioxans as selective presynaptic alpha 2-adrenoreceptor antagonists and potential antidepressants” (J Med Chem, 1983).
Activity calls are given as the source filed them. The rule behind the calls is not given here.

Key:
[1] = molecular target: T1, Adrenergic receptor alpha-2 (Rattus norvegicus) (UniProt P22086+P19328+P22909); assay: In vitro presynaptic antagonist potency at alpha-2 adrenergic receptor in rat or mouse vas deferens relative to compound 5 (RX781094); type: functional, tissue-based
Summary of the method: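 Prostatic halves of rat vas deferens (male Sprague–Dawley rats, 200–250 g; Krebs, 30 °C, 95% O2/5% CO2; 3-ms, 40 V, 0.1 Hz field pulses) or mouse vas deferens (Mg-free Krebs, 30 °C; 3-ms pulses, 0.1 Hz, 100–140 V) were used, with isometric twitch recording. […] The concentration giving 50% reversal was compared with the RX781094 standard in the same tissue.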

[2] = molecular target: T2, Adrenergic receptor alpha-2 (Rattus norvegicus, UniProt P22086+P19328+P22909); assay: Alpha-2 adrenergic receptor pA2 value against clonidine in vitro experiment in rat vas deferens; type: tissue-based
T2 sequence (P22086 whole entry): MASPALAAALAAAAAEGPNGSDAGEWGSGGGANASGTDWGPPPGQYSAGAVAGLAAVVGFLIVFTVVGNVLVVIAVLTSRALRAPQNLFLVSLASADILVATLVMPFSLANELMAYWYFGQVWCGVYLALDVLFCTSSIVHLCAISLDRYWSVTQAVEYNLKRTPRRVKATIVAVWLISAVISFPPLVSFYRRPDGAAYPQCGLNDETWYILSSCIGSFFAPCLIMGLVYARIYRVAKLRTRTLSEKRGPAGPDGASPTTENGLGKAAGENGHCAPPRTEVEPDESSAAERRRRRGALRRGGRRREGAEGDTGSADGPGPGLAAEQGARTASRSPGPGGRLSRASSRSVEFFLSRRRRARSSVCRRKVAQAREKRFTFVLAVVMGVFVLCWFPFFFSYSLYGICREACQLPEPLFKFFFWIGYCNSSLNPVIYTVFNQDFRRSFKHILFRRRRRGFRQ
T2 sequence (P19328 whole entry): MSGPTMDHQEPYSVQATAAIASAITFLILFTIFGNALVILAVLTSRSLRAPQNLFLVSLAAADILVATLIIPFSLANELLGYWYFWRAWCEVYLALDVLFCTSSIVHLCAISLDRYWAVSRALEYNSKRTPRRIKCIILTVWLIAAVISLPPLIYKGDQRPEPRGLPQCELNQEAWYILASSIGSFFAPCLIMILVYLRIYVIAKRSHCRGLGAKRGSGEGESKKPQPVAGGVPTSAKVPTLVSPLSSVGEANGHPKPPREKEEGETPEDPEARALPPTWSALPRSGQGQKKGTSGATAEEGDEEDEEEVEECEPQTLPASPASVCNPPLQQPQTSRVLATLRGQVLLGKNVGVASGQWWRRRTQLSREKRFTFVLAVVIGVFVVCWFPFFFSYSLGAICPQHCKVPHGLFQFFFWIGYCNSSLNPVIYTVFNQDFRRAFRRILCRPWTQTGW
T2 sequence (P22909 whole entry): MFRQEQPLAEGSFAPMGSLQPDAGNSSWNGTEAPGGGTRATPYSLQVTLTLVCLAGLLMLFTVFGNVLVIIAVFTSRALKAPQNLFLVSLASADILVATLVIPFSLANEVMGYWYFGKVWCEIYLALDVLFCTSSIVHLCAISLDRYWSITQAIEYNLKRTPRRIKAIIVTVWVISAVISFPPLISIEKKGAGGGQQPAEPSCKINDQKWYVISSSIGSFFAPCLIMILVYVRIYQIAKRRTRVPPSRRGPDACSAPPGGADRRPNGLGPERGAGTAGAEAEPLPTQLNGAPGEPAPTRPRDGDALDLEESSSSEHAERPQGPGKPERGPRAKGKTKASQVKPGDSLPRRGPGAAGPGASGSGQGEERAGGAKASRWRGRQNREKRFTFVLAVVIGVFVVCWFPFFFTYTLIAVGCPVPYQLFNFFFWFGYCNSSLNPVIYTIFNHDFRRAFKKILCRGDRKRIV
Summary of the method: (§1)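 pA2 was obtained by Arunlakshana–Schild analysis at postsynaptic α1 (anococcygeus) or presynaptic α2 (vas deferens) sites. Values are mean ± SEM of at least six experiments.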

[3] = molecular target: T3, Adrenergic receptor alpha-1 (Rattus norvegicus) (UniProt P15823+P23944+P43140); assay: Ratio of presynaptic antagonist potency to postsynaptic antagonist potency; type: functional
[4] = molecular target: T1, Adrenergic receptor alpha-2 (Rattus norvegicus); assay: In vitro presynaptic agonist potency at alpha-2 adrenergic receptor in rat or mouse vas deferens relative to clonidine; IA means inactive; type: functional, tissue-based
Summary of the method: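 Field-stimulated rat or mouse vas deferens (Krebs, 30 °C, 95% O2/5% CO2, 3-ms pulses at 0.1 Hz) with isometric twitch recording. […] Standard dose-response curves were run before and after the analogue's curve.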

[5] = molecular target: T4, Adrenergic receptor alpha-1 (Rattus norvegicus, UniProt P15823+P23944+P43140); assay: Alpha-1 adrenergic receptor pA2 value against norepinephrine in vitro experiment in rat anococcygeus.; summary of the method: as §1
T4 sequence (P15823 whole entry): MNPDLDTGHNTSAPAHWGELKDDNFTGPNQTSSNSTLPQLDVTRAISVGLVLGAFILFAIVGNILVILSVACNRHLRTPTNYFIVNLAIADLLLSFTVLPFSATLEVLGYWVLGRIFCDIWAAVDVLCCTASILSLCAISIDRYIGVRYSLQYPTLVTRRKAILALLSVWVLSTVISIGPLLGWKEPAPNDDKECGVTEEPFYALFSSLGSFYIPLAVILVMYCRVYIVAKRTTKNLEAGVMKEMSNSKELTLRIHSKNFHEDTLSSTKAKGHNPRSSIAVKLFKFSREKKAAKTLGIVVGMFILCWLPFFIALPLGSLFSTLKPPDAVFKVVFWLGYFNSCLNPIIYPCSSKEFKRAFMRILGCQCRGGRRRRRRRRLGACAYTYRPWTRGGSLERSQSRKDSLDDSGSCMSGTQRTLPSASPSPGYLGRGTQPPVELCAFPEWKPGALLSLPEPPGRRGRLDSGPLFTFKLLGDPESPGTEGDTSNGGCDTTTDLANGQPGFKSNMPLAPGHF
T4 sequence (P23944 whole entry): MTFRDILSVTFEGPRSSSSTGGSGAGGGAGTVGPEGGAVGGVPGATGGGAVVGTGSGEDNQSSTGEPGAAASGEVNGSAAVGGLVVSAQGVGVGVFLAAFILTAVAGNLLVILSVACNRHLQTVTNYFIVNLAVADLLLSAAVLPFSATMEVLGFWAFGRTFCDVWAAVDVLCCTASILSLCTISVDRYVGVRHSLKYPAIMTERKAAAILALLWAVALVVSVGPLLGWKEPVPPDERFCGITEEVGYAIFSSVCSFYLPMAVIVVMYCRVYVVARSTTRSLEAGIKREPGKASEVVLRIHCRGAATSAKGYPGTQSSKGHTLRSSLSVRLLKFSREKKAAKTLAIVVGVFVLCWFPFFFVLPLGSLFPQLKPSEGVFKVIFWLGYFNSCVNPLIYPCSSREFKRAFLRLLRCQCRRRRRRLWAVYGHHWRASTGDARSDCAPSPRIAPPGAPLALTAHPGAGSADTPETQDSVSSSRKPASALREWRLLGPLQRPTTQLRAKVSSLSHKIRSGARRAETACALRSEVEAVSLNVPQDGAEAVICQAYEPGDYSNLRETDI
T4 sequence (P43140 whole entry): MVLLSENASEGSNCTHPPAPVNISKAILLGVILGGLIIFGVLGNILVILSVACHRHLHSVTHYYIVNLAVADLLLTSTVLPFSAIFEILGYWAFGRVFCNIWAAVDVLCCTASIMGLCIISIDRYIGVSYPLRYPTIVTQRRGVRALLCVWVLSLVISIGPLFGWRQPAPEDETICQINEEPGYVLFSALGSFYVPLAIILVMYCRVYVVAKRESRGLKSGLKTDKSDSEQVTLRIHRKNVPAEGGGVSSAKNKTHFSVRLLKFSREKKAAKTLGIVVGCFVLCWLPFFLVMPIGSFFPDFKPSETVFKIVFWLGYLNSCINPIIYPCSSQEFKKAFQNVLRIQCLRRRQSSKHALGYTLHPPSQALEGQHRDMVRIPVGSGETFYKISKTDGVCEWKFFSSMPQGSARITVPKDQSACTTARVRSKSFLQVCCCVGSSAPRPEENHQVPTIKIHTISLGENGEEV

[6] = Ratio of pA2 value against alpha2 to alpha-1 adrenoceptor
Summary of the method: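 α2/α1 selectivity was taken as the antilog of the difference between the pA2 values at α2- and α1-adrenoreceptors.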

[7] = molecular target: T3, Adrenergic receptor alpha-1 (Rattus norvegicus); assay: In vitro postsynaptic antagonist potency at alpha-1 adrenergic receptor in rat anococcygeus relative to compound 5 (RX781094); type: functional
[8] = molecular target: T3, Adrenergic receptor alpha-1 (Rattus norvegicus); assay: In vitro postsynaptic agonist potency at alpha-1 adrenergic receptor in rat anococcygeus muscle relative to phenylephrine; IA means inactive.; type: functional, tissue-based
Summary of the method: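 Rat anococcygeus muscle (male Sprague–Dawley rats, 200–250 g) suspended at 0.5 g initial tension in a 50-mL organ bath. […] Standard dose-response curves were run before and after the analogue's curve.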

[9] = molecular target: T4, Adrenergic receptor alpha-1; assay: Alpha-1-adrenoceptor pA2 value against norepinephrine in vitro experiment in rat anococcygeus.; summary of the method: as §1
[10] = molecular target: T3, Adrenergic receptor alpha-1 (Rattus norvegicus); assay: In vitro postsynaptic antagonist potency at alpha-1-adrenoceptor in rat anococcygeus relative to compound 5 (RX781094); type: functional
[11] = molecular target: T3, Adrenergic receptor alpha-1 (Rattus norvegicus); assay: In vitro postsynaptic agonist potency at alpha-1 adrenergic receptor in rat anococcygeus muscle relative to phenylephrine; type: functional, tissue-based

Structure (SMILES) | Antagonist potency [1] | pA2 [2] | Selectivity [3] | Agonist potency [4] | pA2 [5] | Selectivity [6] | Antagonist potency [7] | Agonist potency [8] | pA2 [9] | Antagonist potency [10] | Agonist potency [11]
Cc1ccc2c(c1)OCC(C1=NCCN1)O2 (stereo unspecified) | 0.08 | 7.56 | 0.21 | inactive | 6.17 | 30 | 0.4 | inactive |  |  | 
Cc1ccc2c(c1)OC(C1=NCCN1)CO2 (stereo unspecified) | 0.08 | 7.1 | 0.14 | inactive |  | 17 |  |  | 5.87 | 0.8 | 0.004
